One compound from ChEMBL document CHEMBL4368873, “Novel O-methyl goniofufurone and 7-epi-goniofufurone derivatives: synthesis, in vitro cytotoxicity and SAR analysis” (Medchemcomm, 2018) can be followed below.

Assay [1] deals with K562. Nature of the assay: Down regulation of Bcl-2 expression in human K562 cells at IC50 measured after 72 hrs by Western blot analysis. The class given is functional, cell-based. (In general: Immunoblotting shows a protein as a band on a membrane.)
For assay [2], the system named is MDA-MB-231. As to the kind of experiment: Cytotoxicity against human MDA-MB-231 cells assessed as inhibition of cell growth after 72 hrs by MTT assay. The class given is functional, cell-based. Particulars: MDA-MB-231, 72 h. (Formazan colour is commonly taken as a measure of viable cells.)
The subject of assay [3] is MDA-MB-231. As to the kind of experiment: Potency index, ratio of doxorubicin IC50 to test compound IC50 for human MDA-MB-231 cells. The class given is functional.
The test system of assay [4] is K562. Nature of the assay: Cell cycle arrest in human K562 cells assessed as accumulation at G0/G1 phase at IC50 after 72 hrs by propidium iodide staining based flow cytometry (reference value: 47.51%). In kind it is functional. A general note: Flow cytometry measures light scatter and fluorescence of single cells or particles in a stream.
The test system of the next assay is HL-60. As to the kind of experiment: Cytotoxicity against human HL60 cells assessed as inhibition of cell growth after 72 hrs by MTT assay. Particulars: HL-60, 72 h. The class given is functional, cell-based. The method, boiled down:
(§1)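 Exponentially growing cells were exposed 72 h to compounds diluted from a 10 mM DMSO stock into serum-free medium. Growth was read by colorimetric MTT. Leukaemia/lymphoma lines (K562, HL-60, Jurkat, Raji) were grown in RPMI 1640; MCF-7, MDA-MB 231, HeLa, A549 and normal MRC-5 fibroblasts in DMEM; 37 °C, 5% CO2.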

The test system of another assay is HeLa. As to the kind of experiment: Cytotoxicity against human HeLa cells assessed as inhibition of cell growth after 72 hrs by MTT assay. In kind it is functional, cell-based.
In assay [5] the test system is K562. As to the kind of experiment: Induction of apoptosis in human K562 cells assessed as necrotic cells at IC50 after 72 hrs by Annexin V-FITC/propidium iodide staining based flow cytometry relative to control. In kind it is functional. The method, boiled down: (§2)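 K562 cells seeded at 5 × 10⁵ per well, treated 72 h at each compound's IC₅₀ level. Viability was checked by trypan blue exclusion. Viable cells were double-stained with Annexin V-FITC and propidium iodide and analysed by flow cytometry. Results are given as specific apoptosis or specific necrosis (%) relative to untreated cells.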

The subject of assay [6] is K562. As to the kind of experiment: Induction of apoptosis in human K562 cells assessed as apoptotic cells at IC50 after 72 hrs by Annexin V-FITC/propidium iodide staining based flow cytometry relative to control. The class given is functional. The method, boiled down: as §2
Assay [7] relates to K562. As to the kind of experiment: Cytotoxicity against human K562 cells assessed as inhibition of cell growth after 72 hrs by MTT assay. In kind it is functional, cell-based. The note with it: K562, 72 h.
The subject of assay [8] is A549. As to the kind of experiment: Potency index, ratio of doxorubicin IC50 to test compound IC50 for human A549 cells. In kind it is functional.
For assay [9], the system named is K562. Nature of the assay: Cell cycle arrest in human K562 cells assessed as accumulation at G2/M phase at IC50 after 72 hrs by propidium iodide staining based flow cytometry (reference value: 24.13%). In kind it is functional.
Assay [10] has as its system K562. As to the kind of experiment: Cell cycle arrest in human K562 cells assessed as accumulation at S phase at IC50 after 72 hrs by propidium iodide staining based flow cytometry (reference value: 26.52%). In kind it is functional.
The test system of assay [11] is K562. Nature of the assay: Down regulation of Bax expression in human K562 cells at IC50 measured after 72 hrs by Western blot analysis. In kind it is functional, cell-based.
Assay [12] deals with K562. As to the kind of experiment: Up regulation of cleaved PARP expression in human K562 cells at IC50 measured after 72 hrs by Western blot analysis. The class given is functional, cell-based.
Another assay relates to Raji. As to the kind of experiment: Cytotoxicity against human Raji cells assessed as inhibition of cell growth after 72 hrs by MTT assay. The class given is functional, cell-based.
Another assay deals with MCF7. Nature of the assay: Cytotoxicity against human MCF7 cells assessed as inhibition of cell growth after 72 hrs by MTT assay. The class given is functional, cell-based. The note with it: MCF7, 72 h. The method, boiled down: as §1
A further assay deals with MRC5. As to the kind of experiment: Cytotoxicity against human MRC5 cells assessed as inhibition of cell growth after 72 hrs by MTT assay. Particulars: MRC5, 72 h. The class given is cell-based.
The subject of another assay is Jurkat. Nature of the assay: Cytotoxicity against human Jurkat cells assessed as inhibition of cell growth after 72 hrs by MTT assay. The class given is functional, cell-based. In a few lines:
as §1

Assay [13] concerns A549. As to the kind of experiment: Cytotoxicity against human A549 cells assessed as inhibition of cell growth after 72 hrs by MTT assay. The class given is functional, cell-based. Particulars: A549, 72 h.
Assay [14] relates to K562. Nature of the assay: Cell cycle arrest in human K562 cells assessed as accumulation at sub-G1 phase at IC50 after 72 hrs by propidium iodide staining based flow cytometry (reference value: 1.84%). The class given is functional.

Activity calls are given as the source filed them. No cut-off for these calls is given here.

The term IC50 denotes the concentration at which inhibition is half-maximal. With `CO[C@H](c1ccccc1)[C@H]1O[C@@H]2CC(=O)O[C@@H]2[C@H]1O`, the outcome in the assay with K562 [1], in the assay on K562 [11] and with K562 [12] was Active. Moreover, the half-maximal inhibitory concentration (IC50) in the assay with MDA-MB-231 [2] was 0.064 µM; with HL-60, 2.96 µM; with HeLa, 5.64 µM; in the assay on K562 [7], 7.95 µM; in the assay with Raji, 15.6 µM; in the assay with MCF7, more than 100 µM. Also, the IC50 with MRC5 is more than 100 µM; in the assay on Jurkat, 15.6 µM; with A549 [13], 2.64 µM. Moreover, the “Ratio IC50” value in the assay with MDA-MB-231 [3] was 1.5; in the assay on A549 [8], 2. Moreover, the Activity is 52.09% in the assay with K562 [4]; -0.5% with K562 [5]; -0.27% in the assay with K562 [6]; 24.89% in the assay on K562 [9]; 20.61% in the assay on K562 [10]; 2.4% in the assay with K562 [14].
